Calls of active or inactive are those of the source. The calls are words filed in the database; no cut-off is given here.
Key:
[1] = test system: PC-3; test: Cytotoxicity against human PC3 cells by SRB assay; format: functional, cell-based
In short: (§1)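 Cells grown in RPMI 1640 with 10% heat-inactivated FBS, 2 mmol/L glutamine, 10 mmol/L HEPES pH 7.4, 5% CO2, 37 °C; MCF-7/ADR also given 1 mmol/L pyruvate and 0.01 mg/mL insulin. Treated in triplicate with graded concentrations for 72 h at 37 °C, read by SRB. IC50 (50% growth inhibition vs control) by logit method; three independent experiments.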

[2] = test system: MDA-MB-468; test: Cytotoxicity against human MDA-MB-468 cells by SRB assay; format: functional, cell-based; in short: as §1
[3] = test system: SK-OV-3; test: Cytotoxicity against human SKOV3 cells by SRB assay; format: functional, cell-based; in short: as §1
[4] = test system: K562; test: Cytotoxicity against human K562 cells after 72 hrs by MTT assay; format: functional, cell-based; conditions: K562, 72 h
In short: (§2)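 Cells grown at 37 °C in 5% CO2 in RPMI 1640 with 10% heat-inactivated FBS, glutamine, antibiotics and HEPES; MCF-7 medium also had sodium pyruvate and insulin. Cells in 96-well plates were treated in triplicate with graded concentrations for 72 h at 37 °C. Read-out was MTT for leukemia lines and SRB for solid-tumor lines. IC50 was set relative to control by the logit method, as mean ± SD of three independent experiments.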

[5] = test system: MOLT-4; test: Cytotoxicity against human MOLT4 cells after 72 hrs by MTT assay; format: functional, cell-based; conditions: MOLT-4, 72 h; in short: as §2
[6] = test system: MKN-28; test: Cytotoxicity against human MKN28 cells after 72 hrs […]; format: functional, cell-based; conditions: MKN-28, 72 h; in short: as §2
[7] = test system: HCT-116; test: Cytotoxicity against human HCT116 cells after 72 hrs […]; format: functional, cell-based; conditions: HCT-116, 72 h; in short: as §2
[8] = Cytotoxicity against human SW1116 cells after 72 hrs by […]; format: functional, cell-based; conditions: SW 1116, 72 h; in short: as §2
[9] = test system: HCT-15; test: Cytotoxicity against human HCT15 cells after 72 hrs […]; format: functional, cell-based; conditions: HCT-15, 72 h; in short: as §2
[10] = test system: SMMC-7721; test: Cytotoxicity against human SMMC7721 cells after 72 hrs […]; format: functional, cell-based; conditions: SMMC-7721, 72 h; in short: as §2
[11] = test system: Bel-7402; test: Cytotoxicity against human Bel7402 cells after 72 hrs by […]; format: functional, cell-based; conditions: Bel-7402, 72 h; in short: as §2
[12] = Cytotoxicity against human 786-O cells after 72 hrs […]; format: functional, cell-based; conditions: 786-0, 72 h; in short: as §2
[13] = test system: MDA-MB-231; test: Cytotoxicity against human MDA-MB-231 cells after 72 hrs […]; format: functional, cell-based; conditions: MDA-MB-231, 72 h; in short: as §2
[14] = test system: MCF7; test: Cytotoxicity against human MCF7 cells after 72 hrs […]; format: functional, cell-based; conditions: MCF7, 72 h; in short: as §2
[15] = test system: SK-OV-3; test: Cytotoxicity against human SKOV3 cells after 72 hrs by […]; format: functional, cell-based; conditions: SK-OV-3, 72 h; in short: as §2
[16] = Cytotoxicity against human HO8910 cells after 72 hrs by […]; format: functional, cell-based; conditions: HO-8910, 72 h; in short: as §2
[17] = test system: PC-3; test: Cytotoxicity against human PC3 cells after 72 hrs by […]; format: functional, cell-based; conditions: PC-3, 72 h; in short: as §2
[18] = test system: DU-145; test: Cytotoxicity against human DU145 cells after 72 hrs by […]; format: functional, cell-based; conditions: DU-145, 72 h; in short: as §2
[19] = test system: KB; test: Cytotoxicity against human KB cells after 72 hrs […]; format: functional, cell-based; in short: as §2
[20] = Cytotoxicity against human Rh30 cells after 72 hrs by […]; format: functional, cell-based; conditions: SJRH30, 72 h; in short: as §2
[21] = test system: HeLa; test: Cytotoxicity against human HeLa cells after 72 hrs […]; format: functional, cell-based; in short: as §2
[22] = test system: U-251; test: Cytotoxicity against human U251 cells after 72 hrs […]; format: functional, cell-based; conditions: U-251, 72 h; in short: as §2
[23] = Cytotoxicity against multidrug-resistant human MCF7/ADR cells by SRB assay; format: functional, cell-based; conditions: NCI/ADR-RES; in short: as §1
[24] = test system: K562; test: Resistant factor, ratio of IC50 for multidrug-resistant human K562/A02 cells to IC50 for human K562 cells; format: functional
In short: (§3)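 Resistance factor is the IC50 in the MDR line divided by the IC50 in its parental line. Both come from 72 h growth-inhibition assays: MTT for the leukemia pair, SRB for the solid-tumor pairs.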

[25] = test system: KB; test: Resistant factor, ratio of IC50 for multidrug-resistant human KB/VCR cells to IC50 for human KB cells; format: functional; in short: as §3
[26] = test system: MCF7; test: Resistant factor, ratio of IC50 for multidrug-resistant human MCF7/ADR cells to IC50 for human MCF7 cells; format: functional; in short: as §3
[27] = test system: MDR; test: Cytotoxicity against multidrug-resistant human KB/VCR cells by SRB assay in presence of MDR reversing agent verapamil; format: functional, cell-based
In short: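 KB/VCR cells exposed to test agents together with the MDR reversal agent verapamil. Growth inhibition was read by SRB assay after 72 h treatment; each point is the mean of three independent experiments.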

[28] = test system: SK-OV-3; test: Antitumor activity against human SKOV3 cells xenografted in BALB/cA nu/nu mouse assessed as tumor growth inhibition at 2 mg/kg, po measured on day 21 postinfection; format: functional; parameters: scale not given: the % may be the effect or the level left
In short: (§4)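 Nude BALB/cA nu/nu mice, 4-5 weeks old, received 1 mm³ tumor fragments implanted sc into the right flank by trocar. At 100-200 mm³ they were randomized, six per group, and dosed po daily in vehicle; controls got vehicle alone. Calipers twice weekly; V = length×width²/2; RTV = Vt/V0; T/C (%) = mean RTV treated / mean RTV control ×100. Student t test.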

[29] = test system: SK-OV-3; test: Antitumor activity against human SKOV3 cells xenografted in BALB/cA nu/nu mouse assessed as tumor growth inhibition at 4 mg/kg, po measured on day 21 postinfection; format: functional; parameters: scale not given: the % may be the effect or the level left; in short: as §4
[30] = test system: PC-3; test: Antitumor activity against human PC3 cells xenografted in BALB/cA nu/nu mouse assessed as tumor growth inhibition at 2 mg/kg, po measured on day 21 postinfection; format: functional, organism-based; parameters: dose 2 mg/kg; in short: as §4
[31] = test system: PC-3; test: Antitumor activity against human PC3 cells xenografted in BALB/cA nu/nu mouse assessed as tumor growth inhibition at 4 mg/kg, po measured on day 21 postinfection; format: functional, organism-based; parameters: dose 4 mg/kg; in short: as §4
[32] = test system: SGC-7901; test: Antitumor activity against human SGC7901 cells xenografted in BALB/cA nu/nu mouse assessed as tumor growth inhibition at 4 mg/kg, po; format: functional; parameters: scale not given: the % may be the effect or the level left; in short: as §4
[33] = test system: SMMC-7721; test: Antitumor activity against human SMMC7721 cells xenografted in BALB/cA nu/nu mouse assessed as tumor growth inhibition at 1 to 4 mg/kg, po; format: functional, organism-based; in short: as §4
[34] = test system: MDA-MB-468; test: Antitumor activity against human MDA-MB-468 cells xenografted in BALB/cA nu/nu mouse assessed as tumor growth inhibition at 1 to 4 mg/kg, po; format: functional, organism-based; in short: as §4
[35] = test system: Mus musculus; test: Toxicity in BALB/cA nu/nu mouse assessed as mortality at 1 to 4 mg/kg, po; format: organism-based; parameters: dose 1-4 mg/kg, route oral; conditions: in vivo
In short: (§5)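 Female-unspecified BALB/cA nu/nu mice, 4-5 weeks old, carried sc 1 mm³ tumor fragments in the right flank. At 100-200 mm³, mice were randomized six per group and given compound po daily in vehicle, with vehicle-only controls, over about 21 days. Endpoints were deaths, systemic toxicity, body weight, and gross anatomy of liver and kidney.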

[36] = test system: Mus musculus; test: Systemic toxicity in BALB/cA nu/nu mouse at 1 to 4 mg/kg, po; format: organism-based; parameters: dose 1-4 mg/kg, route oral; conditions: in vivo; in short: as §5
[37] = test system: Mus musculus; test: Toxicity in BALB/cA nu/nu mouse assessed as change in body weight at 1 to 4 mg/kg, po; format: organism-based; parameters: dose 1-4 mg/kg, route oral; conditions: in vivo; in short: as §5
[38] = test system: Mus musculus; test: Toxicity in BALB/cA nu/nu mouse assessed as change in liver gross anatomy at 1 to 4 mg/kg, po; format: organism-based; parameters: dose 1-4 mg/kg, route oral; conditions: in vivo; in short: as §5
[39] = test system: Mus musculus; test: Toxicity in BALB/cA nu/nu mouse assessed as change in kidney gross anatomy at 1 to 4 mg/kg, po; format: organism-based; parameters: dose 1-4 mg/kg, route oral; conditions: in vivo; in short: as §5
[40] = test system: SK-OV-3; test: Antitumor activity against human SKOV3 cells xenografted in BALB/cA nu/nu mouse assessed as tumor growth inhibition at 1 mg/kg, po relative to control; format: functional; in short: as §4
[41] = test system: A549; test: Cytotoxicity against human A549 cells after 72 hrs by SRB assay; conditions: A549, 72 h
[42] = test system: SGC-7901; test: Cytotoxicity against human SGC7901 cells after 72 hrs by SRB assay; conditions: SGC-7901, 72 h
[43] = Cytotoxicity against multidrug-resistant human K562/A02 cells by MTT assay

CC(C)[C@]12O[C@H]1[C@@H]1O[C@]13[C@]1(O[C@H]1C=C1C4=C(CC[C@@]13C)C(=O)OC4)[C@]21CO1
IC50 [1]: 1800 nM | IC50 [2]: 1140 nM | IC50 [3]: 570 nM

CC(C)[C@]12O[C@H]1[C@@H]1O[C@]13[C@]1(O[C@H]1C[C@H]1C4=C(CC[C@@]13C)C(=O)OC4)[C@]21CO1
IC50 [4]: 421 nM | IC50 [5]: 251 nM | IC50 [1]: 270 nM | IC50 [2]: 180 nM | IC50 [3]: 100 nM | IC50 [6]: 2540 nM | IC50 [7]: 219 nM | IC50 [8]: 907 nM | IC50 [9]: 648 nM | IC50 [10]: 350 nM | IC50 [11]: 332 nM | IC50 [12]: 386 nM | IC50 [13]: 280 nM | IC50 [14]: 360 nM | IC50 [15]: 270 nM | IC50 [16]: 538 nM | IC50 [17]: 637 nM | IC50 [18]: 256 nM | IC50 [19]: 615 nM | IC50 [20]: 293 nM | IC50 [21]: 507 nM | IC50 [22]: 657 nM | IC50 [23]: 910 nM | Ratio IC50 [24]: 1.76 | Ratio IC50 [25]: 0.77 | Ratio IC50 [26]: 2.53 | Activity [27]: Active | Activity [28]: 87.5% | Activity [29]: 97.4% | Activity [30]: Active | Activity [31]: Active | Activity [32]: 75% | Activity [33]: inactive | Activity [34]: inactive | Activity [35]: Non-toxic | Activity [36]: Non-toxic | Activity [37]: Non-toxic | Activity [38]: Non-toxic | Activity [39]: Non-toxic | T/C [40]: 50.2% | IC50 [41]: 702 nM | IC50 [42]: 175 nM | IC50 [43]: 740 nM

CC(C)[C@]12O[C@H]1[C@@H]1O[C@]13[C@]1(O[C@H]1C[C@H]1C4=C(CC[C@@]13C)C(=O)OC4)[C@@H]2O [TRIPTOLIDE]
IC50 [4]: 50 nM | IC50 [5]: 17 nM | IC50 [1]: 20 nM | IC50 [2]: 10 nM | IC50 [3]: 9 nM | IC50 [6]: 200 nM | IC50 [7]: 10 nM | IC50 [8]: 52 nM | IC50 [9]: 29 nM | IC50 [10]: 18 nM | IC50 [11]: 20 nM | IC50 [12]: 22 nM | IC50 [13]: 24 nM | IC50 [14]: 19 nM | IC50 [15]: 10 nM | IC50 [16]: 28 nM | IC50 [17]: 43 nM | IC50 [18]: 24 nM | IC50 [19]: 43 nM | IC50 [20]: 14 nM | IC50 [21]: 47 nM | IC50 [22]: 49 nM | IC50 [41]: 59 nM | IC50 [42]: 15 nM

CC(C)[C@]12O[C@H]1[C@@H]1O[C@]13[C@]1(O[C@H]1C[C@H]1C4=C(CC[C@@]13C)C(=O)OC4)[C@H]2O [EPITRIPTOIIDE]
IC50 [1]: 1600 nM | IC50 [2]: 1320 nM | IC50 [3]: 790 nM

CC(C)[C@]12O[C@H]1[C@@H]1O[C@]13[C@]1(O[C@H]1C[C@H]1C4=C(CC[C@@]13C)C(=O)OC4)[C@]2(O)CO
IC50 [1]: > 100000 nM | IC50 [2]: > 100000 nM | IC50 [3]: > 100000 nM

From ChEMBL document CHEMBL1151957, “Design and synthesis of novel C14-hydroxyl substituted triptolide derivatives as potential selective antitumor agents” (J Med Chem, 2009)
